# Tested on: not listed separately
# Assay: Inhibition of Plasmodium falciparum falcipain-2 expressed in Escherichia coli
# Conditions: not given
# How it was run: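 Recombinant E. coli-expressed, refolded enzyme at 0.25 nM in 100 mM sodium acetate pH 5.5, 500 μM CHAPS, 10 mM DTT, DMSO ≤1%. Substrate H-D-Val-Leu-Arg-AFC at 30 μM final. Inhibitor dilutions mixed with substrate, enzyme added last; fluorescence followed 1 h at room temperature. IC50 from percent activity versus concentration.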
row,SMILES,IC50
1,CC(C)CN(NC(=O)c1cc(CN2CCN(C)CC2)on1)c1nc(C#N)ncc1Br,1 nM
2,CC(C)CN(NC(=O)c1cc2cccc(CN3CCN(C)CC3)c2o1)c1nc(C#N)ncc1Br,0.4 nM
3,CC(C)CN(NC(=O)c1cc2cc(CN3CCN(C)CC3)ccc2o1)c1nc(C#N)ncc1Br,< 0.5 nM
4,CC(C)CN(NC(=O)c1cc2cc(OCCN3CCNCC3)ccc2o1)c1nc(C#N)ncc1Cl,1 nM
5,CC(C)CN(NC(=O)c1ccc(-c2cccc(CN3CCN(C)CC3)c2)nc1)c1nc(C#N)ncc1Br,0.2 nM
6,CC(C)CN(NC(=O)c1ccc(-c2ccc(CN3CCN(C)CC3)cc2)nc1)c1nc(C#N)ncc1Br,< 0.5 nM
7,CC(C)CN(NC(=O)c1cncc(-c2ccc(CN3CCN(C)CC3)cc2)c1)c1nc(C#N)ncc1Br,< 0.5 nM
8,CC(C)CN(NC(=O)c1cncc(-c2cccc(CN3CCN(C)CC3)c2)c1)c1nc(C#N)ncc1Br,< 0.5 nM
9,CC(C)CN(NC(=O)c1ccc(-c2ccc(CN3CCN(C)CC3)cc2)o1)c1nc(C#N)ncc1Br,< 0.5 nM
10,CC(C)CN(NC(=O)Cc1ccc(OCCN2CCOCC2)cc1)c1nc(C#N)ncc1Br,0.7 nM
11,CC(C)CN(NC(=O)Cc1ccc(OCCN2CCOCC2)cc1)c1nc(C#N)ncc1Cl,1 nM
12,CC(C)CN(NC(=O)Cc1ccc(CN2CCN(C)CC2)cc1)c1nc(C#N)ncc1Br,0.8 nM
13,CC(C)CN(NC(=O)Cc1ccc(CN2CCN(C)CC2)cc1)c1nc(C#N)ncc1Cl,0.7 nM
14,CCCN1CCN(Cc2ccc(CC(=O)NN(CC(C)C)c3nc(C#N)ncc3Br)cc2)CC1,0.2 nM
15,CCCN1CCN(Cc2ccc(CC(=O)NN(CC(C)C)c3nc(C#N)ncc3Cl)cc2)CC1,0.7 nM
16,CC(C)CN(NC(=O)C(C)(C)c1ccc(OCCN2CCOCC2)cc1)c1nc(C#N)ncc1Br,3 nM
17,CC(C)CN(NC(=O)C(C)(C)c1ccc(OCCN2CCOCC2)cc1)c1nc(C#N)ncc1Cl,4 nM
18,CC(C)CN(NC(=O)C(C)(C)c1ccc(CN2CCN(C)CC2)cc1)c1nc(C#N)ncc1Br,3 nM
19,CC(C)CN(NC(=O)C(C)(C)c1ccc(CN2CCN(C)CC2)cc1)c1nc(C#N)ncc1Cl,5 nM
20,CC(C)CN(c1nc(C#N)ncc1Br)N(CCCN1CCN(C)CC1)C(=O)Cc1ccccc1,6 nM
21,CC(C)CN(c1nc(C#N)ncc1Cl)N(CCCN1CCN(C)CC1)C(=O)Cc1ccccc1,11 nM
22,CC(C)CN(c1nc(C#N)ncc1Br)N(CCCN1CCN(C)CC1)C(=O)c1ccccc1,7 nM
23,CC(C)CN(c1nc(C#N)ncc1Br)N(CCCN1CCN(C)CC1)C(=O)c1ccc(F)cc1,9 nM
24,C[C@H]1CCC[C@H]1N(NC(=O)c1ccc(CN2CCN(C)CC2)cc1)c1nc(C#N)ncc1Br (relative stereo),2 nM

# Tested on: Plasmodium falciparum
# Assay: Antiplasmodial activity against Plasmodium falciparum W2 after 48 hrs
# Type: functional, organism-based
# Conditions: W2, 48 h
# How it was run: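 W2 P. falciparum grown in human erythrocytes, 2% hematocrit, RPMI with 10% human serum or 0.5% AlbuMAX II; sorbitol-synchronized. Serial dilutions from DMSO stocks added at ring stage for 48 h, medium and drug renewed at 24 h. Cells fixed in 1% formaldehyde, stained with YOYO-1, parasitemia counted by flow cytometry; IC50 from percent parasitemia versus untreated controls.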
row,SMILES,IC50
1,CC(C)CN(NC(=O)c1cc(CN2CCN(C)CC2)on1)c1nc(C#N)ncc1Br,33 nM
2,CC(C)CN(NC(=O)c1cc2cccc(CN3CCN(C)CC3)c2o1)c1nc(C#N)ncc1Br,48 nM
3,CC(C)CN(NC(=O)c1cc2cc(CN3CCN(C)CC3)ccc2o1)c1nc(C#N)ncc1Br,30 nM
4,CC(C)CN(NC(=O)c1cc2cc(OCCN3CCNCC3)ccc2o1)c1nc(C#N)ncc1Cl,76 nM
5,CC(C)CN(NC(=O)c1ccc(-c2cccc(CN3CCN(C)CC3)c2)nc1)c1nc(C#N)ncc1Br,22 nM
6,CC(C)CN(NC(=O)c1ccc(-c2ccc(CN3CCN(C)CC3)cc2)nc1)c1nc(C#N)ncc1Br,16 nM
7,CC(C)CN(NC(=O)c1cncc(-c2ccc(CN3CCN(C)CC3)cc2)c1)c1nc(C#N)ncc1Br,1 nM
8,CC(C)CN(NC(=O)c1cncc(-c2cccc(CN3CCN(C)CC3)c2)c1)c1nc(C#N)ncc1Br,2 nM
9,CC(C)CN(NC(=O)c1ccc(-c2ccc(CN3CCN(C)CC3)cc2)o1)c1nc(C#N)ncc1Br,17 nM
10,CC(C)CN(NC(=O)Cc1ccc(OCCN2CCOCC2)cc1)c1nc(C#N)ncc1Br,65 nM
11,CC(C)CN(NC(=O)Cc1ccc(OCCN2CCOCC2)cc1)c1nc(C#N)ncc1Cl,403 nM
12,CC(C)CN(NC(=O)Cc1ccc(CN2CCN(C)CC2)cc1)c1nc(C#N)ncc1Br,28 nM
13,CC(C)CN(NC(=O)Cc1ccc(CN2CCN(C)CC2)cc1)c1nc(C#N)ncc1Cl,43 nM
14,CCCN1CCN(Cc2ccc(CC(=O)NN(CC(C)C)c3nc(C#N)ncc3Br)cc2)CC1,18 nM
15,CCCN1CCN(Cc2ccc(CC(=O)NN(CC(C)C)c3nc(C#N)ncc3Cl)cc2)CC1,41 nM
16,CC(C)CN(NC(=O)C(C)(C)c1ccc(OCCN2CCOCC2)cc1)c1nc(C#N)ncc1Br,802 nM
17,CC(C)CN(NC(=O)C(C)(C)c1ccc(OCCN2CCOCC2)cc1)c1nc(C#N)ncc1Cl,806 nM
18,CC(C)CN(NC(=O)C(C)(C)c1ccc(CN2CCN(C)CC2)cc1)c1nc(C#N)ncc1Br,236 nM
19,CC(C)CN(NC(=O)C(C)(C)c1ccc(CN2CCN(C)CC2)cc1)c1nc(C#N)ncc1Cl,253 nM
20,CC(C)CN(c1nc(C#N)ncc1Br)N(CCCN1CCN(C)CC1)C(=O)Cc1ccccc1,214 nM
21,CC(C)CN(c1nc(C#N)ncc1Cl)N(CCCN1CCN(C)CC1)C(=O)Cc1ccccc1,108 nM
22,CC(C)CN(c1nc(C#N)ncc1Br)N(CCCN1CCN(C)CC1)C(=O)c1ccccc1,166 nM
23,CC(C)CN(c1nc(C#N)ncc1Br)N(CCCN1CCN(C)CC1)C(=O)c1ccc(F)cc1,346 nM
24,C[C@H]1CCC[C@H]1N(NC(=O)c1ccc(CN2CCN(C)CC2)cc1)c1nc(C#N)ncc1Br (relative stereo),82 nM

# Tested on: not listed separately
# Assay: Inhibition of Plasmodium falciparum falcipain-3 expressed in Escherichia coli
# Conditions: not given
# How it was run: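 Refolded recombinant enzyme from E. coli, 2 nM, in 100 mM sodium acetate pH 5.5 with 500 μM CHAPS and 10 mM DTT, DMSO up to 1%. H-D-Val-Leu-Arg-AFC at 150 μM final. Reaction started by enzyme addition; fluorescence monitored 1 h at room temperature. IC50 derived from percent activity plotted against inhibitor concentration.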
row,SMILES,IC50
1,CC(C)CN(NC(=O)c1cc(CN2CCN(C)CC2)on1)c1nc(C#N)ncc1Br,46 nM
2,CC(C)CN(NC(=O)c1cc2cccc(CN3CCN(C)CC3)c2o1)c1nc(C#N)ncc1Br,61 nM
3,CC(C)CN(NC(=O)c1cc2cc(CN3CCN(C)CC3)ccc2o1)c1nc(C#N)ncc1Br,29 nM
4,CC(C)CN(NC(=O)c1cc2cc(OCCN3CCNCC3)ccc2o1)c1nc(C#N)ncc1Cl,107 nM
5,CC(C)CN(NC(=O)c1ccc(-c2cccc(CN3CCN(C)CC3)c2)nc1)c1nc(C#N)ncc1Br,38 nM
6,CC(C)CN(NC(=O)c1ccc(-c2ccc(CN3CCN(C)CC3)cc2)nc1)c1nc(C#N)ncc1Br,26 nM
7,CC(C)CN(NC(=O)c1cncc(-c2ccc(CN3CCN(C)CC3)cc2)c1)c1nc(C#N)ncc1Br,< 3 nM
8,CC(C)CN(NC(=O)c1cncc(-c2cccc(CN3CCN(C)CC3)c2)c1)c1nc(C#N)ncc1Br,4 nM
9,CC(C)CN(NC(=O)c1ccc(-c2ccc(CN3CCN(C)CC3)cc2)o1)c1nc(C#N)ncc1Br,5 nM
10,CC(C)CN(NC(=O)Cc1ccc(OCCN2CCOCC2)cc1)c1nc(C#N)ncc1Br,5 nM
11,CC(C)CN(NC(=O)Cc1ccc(OCCN2CCOCC2)cc1)c1nc(C#N)ncc1Cl,8 nM
12,CC(C)CN(NC(=O)Cc1ccc(CN2CCN(C)CC2)cc1)c1nc(C#N)ncc1Br,5 nM
13,CC(C)CN(NC(=O)Cc1ccc(CN2CCN(C)CC2)cc1)c1nc(C#N)ncc1Cl,5 nM
14,CCCN1CCN(Cc2ccc(CC(=O)NN(CC(C)C)c3nc(C#N)ncc3Br)cc2)CC1,3 nM
15,CCCN1CCN(Cc2ccc(CC(=O)NN(CC(C)C)c3nc(C#N)ncc3Cl)cc2)CC1,6 nM
16,CC(C)CN(NC(=O)C(C)(C)c1ccc(OCCN2CCOCC2)cc1)c1nc(C#N)ncc1Br,13 nM
17,CC(C)CN(NC(=O)C(C)(C)c1ccc(OCCN2CCOCC2)cc1)c1nc(C#N)ncc1Cl,18 nM
18,CC(C)CN(NC(=O)C(C)(C)c1ccc(CN2CCN(C)CC2)cc1)c1nc(C#N)ncc1Br,21 nM
19,CC(C)CN(NC(=O)C(C)(C)c1ccc(CN2CCN(C)CC2)cc1)c1nc(C#N)ncc1Cl,46 nM
20,CC(C)CN(c1nc(C#N)ncc1Br)N(CCCN1CCN(C)CC1)C(=O)Cc1ccccc1,27 nM
21,CC(C)CN(c1nc(C#N)ncc1Cl)N(CCCN1CCN(C)CC1)C(=O)Cc1ccccc1,78 nM
22,CC(C)CN(c1nc(C#N)ncc1Br)N(CCCN1CCN(C)CC1)C(=O)c1ccccc1,78 nM
23,CC(C)CN(c1nc(C#N)ncc1Br)N(CCCN1CCN(C)CC1)C(=O)c1ccc(F)cc1,105 nM
24,C[C@H]1CCC[C@H]1N(NC(=O)c1ccc(CN2CCN(C)CC2)cc1)c1nc(C#N)ncc1Br (relative stereo),41 nM

# — ChEMBL document CHEMBL1212900, “Falcipain inhibitors: optimization studies of the 2-pyrimidinecarbonitrile lead series” (J Med Chem, 2010)
